Laboratory results as given in ChEMBL document CHEMBL1152903, “Synthesis and activity of N-oxalylglycine and its derivatives as Jumonji C-domain-containing histone lysine demethylase inhibitors” (Bioorg Med Chem Lett, 2009).
One block for each compound: values may come before it. Active and inactive are the calls of the source. No cut-off for these calls is given here.

How the values were obtained:
[1] = biological target: T1, Lysine-specific demethylase 4A (Homo sapiens) (UniProt O75164); experiment: Inhibition of JMJD2A-mediated H3K9 demethylation activity at 1 mM
T1 sequence (whole entry): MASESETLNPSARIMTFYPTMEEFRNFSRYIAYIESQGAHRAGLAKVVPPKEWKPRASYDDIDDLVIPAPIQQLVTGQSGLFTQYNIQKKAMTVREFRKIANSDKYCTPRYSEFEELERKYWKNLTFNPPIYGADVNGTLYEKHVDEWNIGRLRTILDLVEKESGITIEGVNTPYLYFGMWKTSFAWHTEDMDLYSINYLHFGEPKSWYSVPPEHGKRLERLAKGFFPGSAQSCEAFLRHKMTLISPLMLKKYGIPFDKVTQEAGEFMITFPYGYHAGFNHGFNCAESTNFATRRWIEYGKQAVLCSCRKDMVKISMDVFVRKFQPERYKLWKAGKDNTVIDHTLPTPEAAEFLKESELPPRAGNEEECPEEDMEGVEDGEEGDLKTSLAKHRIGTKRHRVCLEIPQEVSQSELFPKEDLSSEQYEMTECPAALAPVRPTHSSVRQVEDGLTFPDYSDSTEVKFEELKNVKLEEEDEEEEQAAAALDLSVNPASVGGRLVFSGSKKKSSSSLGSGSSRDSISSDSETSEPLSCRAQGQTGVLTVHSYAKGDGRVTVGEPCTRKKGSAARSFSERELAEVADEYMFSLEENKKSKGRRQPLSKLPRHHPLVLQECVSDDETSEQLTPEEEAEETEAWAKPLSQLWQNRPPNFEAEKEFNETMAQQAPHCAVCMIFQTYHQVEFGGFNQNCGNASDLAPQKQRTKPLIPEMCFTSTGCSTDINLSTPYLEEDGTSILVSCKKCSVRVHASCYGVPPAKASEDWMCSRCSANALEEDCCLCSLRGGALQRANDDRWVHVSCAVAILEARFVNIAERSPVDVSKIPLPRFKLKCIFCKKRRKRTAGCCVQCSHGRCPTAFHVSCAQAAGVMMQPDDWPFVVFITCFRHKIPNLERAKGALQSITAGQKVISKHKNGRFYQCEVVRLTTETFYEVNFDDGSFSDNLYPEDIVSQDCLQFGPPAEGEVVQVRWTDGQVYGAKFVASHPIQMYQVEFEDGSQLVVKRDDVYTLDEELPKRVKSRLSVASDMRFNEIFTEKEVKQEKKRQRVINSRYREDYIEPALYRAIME
Procedure, shortened: (§1)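 GST fusions of JMJD2A (aa 2–350) or JMJD2C (aa 2–352), made in E. coli and purified on glutathione-agarose. Each was incubated with histones in 50 mM Hepes pH 7.4, 50 mM NaCl, 50 mM KCl, 2 mM ascorbate, 0.2 mM (NH₄)₂Fe(SO₄)₂ and α-ketoglutarate, with inhibitor in DMSO or DMSO alone, 1 h at 37 °C. Read-out was anti-H3K9me₃ Western blot with ECL; H4K20me₁ served as a control.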

[2] = biological target: T2, Lysine-specific demethylase 4C (Homo sapiens) (UniProt Q9H3R0); experiment: Inhibition of JMJD2C-mediated H3K9 demethylation activity at 3 mM; procedure, shortened: as §1
T2 sequence (whole entry): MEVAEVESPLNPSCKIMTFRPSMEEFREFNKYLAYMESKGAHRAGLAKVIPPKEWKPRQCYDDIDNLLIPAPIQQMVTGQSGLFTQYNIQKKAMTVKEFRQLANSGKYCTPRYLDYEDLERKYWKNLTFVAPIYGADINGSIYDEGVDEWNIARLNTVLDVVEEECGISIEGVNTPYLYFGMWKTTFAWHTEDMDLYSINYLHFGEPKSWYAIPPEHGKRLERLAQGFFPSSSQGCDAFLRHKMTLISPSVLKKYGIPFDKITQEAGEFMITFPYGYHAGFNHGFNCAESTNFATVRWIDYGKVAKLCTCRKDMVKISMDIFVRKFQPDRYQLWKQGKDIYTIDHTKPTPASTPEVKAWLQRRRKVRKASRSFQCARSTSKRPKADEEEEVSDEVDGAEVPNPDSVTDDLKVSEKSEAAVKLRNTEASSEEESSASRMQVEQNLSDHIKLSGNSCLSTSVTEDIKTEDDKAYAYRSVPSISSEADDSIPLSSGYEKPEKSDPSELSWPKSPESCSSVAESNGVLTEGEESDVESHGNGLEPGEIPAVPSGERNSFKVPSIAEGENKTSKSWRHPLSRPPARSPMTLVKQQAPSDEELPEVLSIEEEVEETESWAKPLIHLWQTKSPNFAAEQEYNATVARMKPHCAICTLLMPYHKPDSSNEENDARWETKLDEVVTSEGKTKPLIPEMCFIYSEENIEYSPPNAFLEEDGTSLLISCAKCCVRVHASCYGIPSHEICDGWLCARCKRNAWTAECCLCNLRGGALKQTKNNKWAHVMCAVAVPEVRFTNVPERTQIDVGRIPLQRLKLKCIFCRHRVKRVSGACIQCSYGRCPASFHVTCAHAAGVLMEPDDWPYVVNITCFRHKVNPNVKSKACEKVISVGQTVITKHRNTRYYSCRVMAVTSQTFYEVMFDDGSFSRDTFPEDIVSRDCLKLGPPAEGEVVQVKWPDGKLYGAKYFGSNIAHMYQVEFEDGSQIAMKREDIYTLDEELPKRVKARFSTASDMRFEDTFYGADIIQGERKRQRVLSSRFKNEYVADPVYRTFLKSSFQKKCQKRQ

[3] = biological target: T3, Lysine-specific demethylase 4D (Homo sapiens) (UniProt Q6B0I6); experiment: Inhibition of JMJD2D-mediated H3K9 demethylation activity at 3 mM
T3 sequence (whole entry): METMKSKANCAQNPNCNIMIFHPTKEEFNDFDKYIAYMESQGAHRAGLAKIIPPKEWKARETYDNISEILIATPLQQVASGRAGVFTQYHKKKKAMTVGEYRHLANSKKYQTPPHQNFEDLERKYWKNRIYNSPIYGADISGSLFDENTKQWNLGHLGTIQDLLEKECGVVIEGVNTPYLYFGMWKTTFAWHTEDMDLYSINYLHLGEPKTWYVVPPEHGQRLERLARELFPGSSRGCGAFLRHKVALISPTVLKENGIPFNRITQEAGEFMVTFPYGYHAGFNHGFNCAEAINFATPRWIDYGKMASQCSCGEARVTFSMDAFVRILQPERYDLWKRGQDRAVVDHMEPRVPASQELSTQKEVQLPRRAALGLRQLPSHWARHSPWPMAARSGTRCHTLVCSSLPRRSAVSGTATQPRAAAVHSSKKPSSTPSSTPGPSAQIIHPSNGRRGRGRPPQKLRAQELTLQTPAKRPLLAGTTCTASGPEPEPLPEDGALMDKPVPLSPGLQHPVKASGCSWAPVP
Procedure, shortened: (§2)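 Full-length GST-JMJD2D, expressed in E. coli and purified on glutathione-agarose, was incubated with histones, α-ketoglutarate, 2 mM ascorbate and 0.2 mM (NH₄)₂Fe(SO₄)₂ in 50 mM Hepes pH 7.4 with 50 mM NaCl and 50 mM KCl. Inhibitor in DMSO, or DMSO alone, was present for 2 h at 37 °C. H3K9me₃ was detected by Western blot with ECL, with H4K20me₁ as a control.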

[4] = biological target: T2, Lysine-specific demethylase 4C (Homo sapiens); experiment: Inhibition of JMJD2C-mediated H3K9 demethylation activity at 1 mM; procedure, shortened: as §1
[5] = biological target: T3, Lysine-specific demethylase 4D (Homo sapiens); experiment: Inhibition of JMJD2D-mediated H3K9 demethylation activity at 1 mM; procedure, shortened: as §2
[6] = biological target: T1, Lysine-specific demethylase 4A (Homo sapiens); experiment: Inhibition of JMJD2A-mediated H3K9 demethylation activity at 3 mM; procedure, shortened: as §1
[7] = biological target: Lysine-specific demethylase 4C (Homo sapiens) (UniProt Q9H3R0); experiment: Inhibition of JMJD2-mediated H3K9 demethylation in human 293T cells at 2.5 mM
[8] = biological target: T2, Lysine-specific demethylase 4C (Homo sapiens); experiment: Inhibition of JMJD2C-mediated H3K36 demethylation in human 293T cells at 2.5 mM; assay type: cell-based
Procedure, shortened: (§3)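 293T cells were transfected with or without Flag-JMJD2C by calcium phosphate coprecipitation; the precipitate was washed off with PBS after 12 h. Cells were grown 12 h in DMEM + 10% FCS under 10% CO₂, then for 24 h in fresh medium containing inhibitor in DMSO or 1% DMSO. Lysates were boiled in Laemmli buffer and histone methylation was assessed by Western blotting.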

[9] = biological target: Lysine-specific demethylase 4C (Homo sapiens) (UniProt Q9H3R0); experiment: Inhibition of JMJD2-mediated H3K36 demethylation in human 293T cells at 2.5 mM
[10] = biological target: T2, Lysine-specific demethylase 4C (Homo sapiens); experiment: Inhibition of JMJD2C-mediated H3K9 demethylation in human 293T cells at 2.5 mM; assay type: cell-based; procedure, shortened: as §3
[11] = biological target: T2, Lysine-specific demethylase 4C (Homo sapiens); experiment: Inhibition of JMJD2C-mediated H3K36 demethylation in human 293T cells at […]; assay type: cell-based; procedure, shortened: as §3
[12] = biological target: T2, Lysine-specific demethylase 4C (Homo sapiens); experiment: Inhibition of JMJD2C-mediated H3K9 demethylation in human 293T cells at […]; assay type: cell-based; procedure, shortened: as §3

Structure (SMILES): COC(=O)CNC(=O)C(=O)OC
Histone_modification [7]: Active | Histone_modification [8]: Active | Histone_modification [9]: Active | Histone_modification [10]: Active

Structure (SMILES): COC(=O)CCC(=O)OC
Histone_modification [11]: inactive | Histone_modification [12]: inactive

Structure (SMILES): O=C(O)CNC(=O)C(=O)O
Histone_modification [1]: Active | Histone_modification [2]: Active | Histone_modification [3]: Active | Histone_modification [4]: Active | Histone_modification [5]: Active | Histone_modification [6]: Active

Structure (SMILES): COC(=O)CN(Cc1ccc(N(C)C)cc1)C(=O)C(=O)OC
Histone_modification [7]: Active | Histone_modification [8]: inactive | Histone_modification [10]: inactive

Continued, values first:

Histone_modification [1]: inactive | Histone_modification [2]: Active | Histone_modification [3]: Active | Histone_modification [4]: inactive | Histone_modification [5]: Active | Histone_modification [6]: Active
Structure (SMILES): CN(C)c1ccc(CCN(CC(=O)O)C(=O)C(=O)O)cc1

Histone_modification [1]: inactive | Histone_modification [2]: Active | Histone_modification [3]: Active | Histone_modification [4]: inactive | Histone_modification [5]: Active | Histone_modification [6]: Active
Structure (SMILES): CN(C)c1ccc(CN(CC(=O)O)C(=O)C(=O)O)cc1

Histone_modification [1]: inactive | Histone_modification [2]: Active | Histone_modification [3]: Active | Histone_modification [4]: inactive | Histone_modification [6]: Active
Structure (SMILES): CN(C)c1cccc(CN(CC(=O)O)C(=O)C(=O)O)c1

Histone_modification [1]: inactive | Histone_modification [2]: Active-partial | Histone_modification [4]: inactive | Histone_modification [5]: Active | Histone_modification [6]: Active-partial
Structure (SMILES): CN(C)c1ccc(CCCN(CC(=O)O)C(=O)C(=O)O)cc1
